Assay results as given in ChEMBL document CHEMBL3272171, “Tyrosylated analogues of somatostatin” (J Med Chem, 1976).
Bridge positions count the residues as written; N and C are the ends. Square brackets hold non-standard residues; d marks the D form. Peptide text beside a SMILES is read from it.

Columns and labels:
[1] = Inhibition of growth hormone spontaneous secretion in rat anterior pituitary cells assessed as hormone level by radioimmunoassay relative to somatostatin; format: functional, Pituitary gland cell; parameters: scale not given: the % may be the effect or the level left
Rattus norvegicus [2] = assay: Inhibition of glucagon secretion in jugular vein dosed rat assessed using blood sample from hepatic portal vein assessed as hormone level by radioimmunoassay relative to somatostatin; format: functional; parameters: scale not given: the % may be the effect or the level left
In short: (§1)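 Rats under ether anaesthesia received test samples by jugular vein injection. Blood was drawn from the hepatic portal vein, and hormone levels were measured by specific radioimmunoassay. Six rats per point. Potency was derived from four-point bioassays with somatostatin as reference standard, with log dose-response parallelism checked.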

Rattus norvegicus [3] = assay: Inhibition of insulin secretion in jugular vein dosed rat assessed as assessed as hormone level using blood sample from hepatic portal vein by radioimmunoassay relative to somatostatin; format: functional; parameters: scale not given: the % may be the effect or the level left; in short: as §1
[4] = Partition coefficient, K of the compound using system BAW at 4:1:5 ratio; format: physicochemical
[5] = Retardation factor of the compound using 2.5% pyridine, 5% 1-butanol and 90% water at pH 4.7 buffer relative to lysine and alanine by ninhydrin spray

| Structure (SMILES) | Activity [1] [%] | Activity (Rattus norvegicus [2]) [%] | Activity (Rattus norvegicus [3]) [%] | K [4] | Rf [5] |
| --- | --- | --- | --- | --- | --- |
| C[C@H](N)C(=O)NCC(=O)N[C@H]1CSSC[C@@H](C(=O)O)NC(=O)[C@H](CO)NC(=O)[C@H]([C@@H](C)O)NC(=O)[C@H](Cc2ccccc2)NC(=O)[C@H]([C@@H](C)O)NC(=O)[C@H](CCCCN)NC(=O)[C@@H](Cc2ccc(O)cc2)NC(=O)[C@H](Cc2ccccc2)NC(=O)[C@H](Cc2ccccc2)NC(=O)[C@H](CC(N)=O)NC(=O)[C@H](CCCCN)NC1=O (H-AGCKNFF[dY]KTFTSC-OH; disulfide 3-14) | 10 | <10 | 28 | 0.24 | 0.41 |
| C[C@@H](O)[C@@H]1NC(=O)[C@H](Cc2ccccc2)NC(=O)[C@H]([C@@H](C)O)NC(=O)[C@H](CCCCN)NC(=O)[C@@H](Cc2c[nH]c3ccccc23)NC(=O)[C@H](Cc2ccccc2)NC(=O)[C@H](Cc2ccccc2)NC(=O)[C@H](CC(N)=O)NC(=O)[C@H](CCCCN)NC(=O)[C@@H](NC(=O)CNC(=O)[C@@H](N)Cc2ccc(O)cc2)CSSC[C@@H](C(=O)O)NC(=O)[C@H](CO)NC1=O | 400 |  | 659 | 0.34 | 0.38 |
| C[C@@H](O)[C@@H]1NC(=O)[C@H](Cc2ccccc2)NC(=O)[C@H]([C@@H](C)O)NC(=O)[C@H](CCCCN)NC(=O)[C@H](Cc2c[nH]c3ccccc23)NC(=O)[C@H](Cc2ccccc2)NC(=O)[C@H](Cc2ccccc2)NC(=O)[C@H](CC(N)=O)NC(=O)[C@H](CCCCN)NC(=O)[C@@H](NC(=O)CNC(=O)[C@@H](N)Cc2ccc(O)cc2)CSSC[C@@H](C(=O)O)NC(=O)[C@H](CO)NC1=O | 116 | 78 | 70 | 0.41 | 0.33 |
| C[C@H](N)C(=O)NCC(=O)N[C@H]1CSSC[C@@H](C(=O)O)NC(=O)[C@H](CO)NC(=O)[C@H]([C@@H](C)O)NC(=O)[C@H](Cc2ccc(O)cc2)NC(=O)[C@H]([C@@H](C)O)NC(=O)[C@H](CCCCN)NC(=O)[C@H](Cc2c[nH]c3ccccc23)NC(=O)[C@H](Cc2ccccc2)NC(=O)[C@H](Cc2ccccc2)NC(=O)[C@H](CC(N)=O)NC(=O)[C@H](CCCCN)NC1=O (H-AGCKNFFWKTYTSC-OH; disulfide 3-14) | 65 | 65 | 252 | 0.24 | 0.45 |
| C[C@H](N)C(=O)NCC(=O)N[C@H]1CSSC[C@@H](C(=O)O)NC(=O)[C@H](CO)NC(=O)[C@H]([C@@H](C)O)NC(=O)[C@H](Cc2ccccc2)NC(=O)[C@H]([C@@H](C)O)NC(=O)[C@H](CCCCN)NC(=O)[C@H](Cc2c[nH]c3ccccc23)NC(=O)[C@H](Cc2ccccc2)NC(=O)[C@H](Cc2ccc(O)cc2)NC(=O)[C@H](CC(N)=O)NC(=O)[C@H](CCCCN)NC1=O (H-AGCKNYFWKTFTSC-OH; disulfide 3-14) | 29 | 14 | 12 | 0.23 | 0.38 |
| C[C@H](N)C(=O)NCC(=O)N[C@H]1CSSC[C@@H](C(=O)O)NC(=O)[C@H](CO)NC(=O)[C@H]([C@@H](C)O)NC(=O)[C@H](Cc2ccccc2)NC(=O)[C@H]([C@@H](C)O)NC(=O)[C@H](CCCCN)NC(=O)[C@H](Cc2c[nH]c3ccccc23)NC(=O)[C@H](Cc2ccccc2)NC(=O)[C@H](Cc2ccccc2)NC(=O)[C@H](CC(N)=O)NC(=O)[C@H](CCCCN)NC1=O [SOMATOSTATIN] |  |  |  |  | 0.43 |
| C[C@H](N)C(=O)NCC(=O)N[C@H]1CSSC[C@@H](C(=O)O)NC(=O)[C@H](CO)NC(=O)[C@H]([C@@H](C)O)NC(=O)[C@H](Cc2ccccc2)NC(=O)[C@H]([C@@H](C)O)NC(=O)[C@H](CCCCN)NC(=O)[C@H](Cc2c[nH]c3ccccc23)NC(=O)[C@H](Cc2ccc(O)cc2)NC(=O)[C@H](Cc2ccccc2)NC(=O)[C@H](CC(N)=O)NC(=O)[C@H](CCCCN)NC1=O (H-AGCKNFYWKTFTSC-OH; disulfide 3-14) | 108 | 109 | 75 | 0.23 | 0.44 |
